The EternaBench riboswitch data

Tested on: MS2 coat protein
Experiment: apparent Kd, MS2 coat protein; higher = weaker binding; RNA-MaP array; FMN 200 µM where present
In short: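 SNAP-549-labelled MS2 coat protein, doubled from 0.7 or 1.5 nM to 3 µM, was titrated over designs transcribed by stalled E. coli RNA polymerase on Illumina sequencing-chip clusters. Titrations were run without and then with constant ligand in 100 mM Tris-HCl pH 7.5, 80 mM KCl, 4 mM MgCl2, BSA, DTT, yeast tRNA and Tween-20. The apparent Kd is the median of filtered per-cluster fits to green signal normalised to red-channel RNA signal and control-cluster median Fmax.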

[1] = designed as: OFF switch for flavin mononucleotide, no ligand
[2] = ligand present: flavin mononucleotide, designed as: OFF switch for flavin mononucleotide
[3] = designed as: ON switch for flavin mononucleotide, no ligand
[4] = ligand present: flavin mononucleotide, designed as: ON switch for flavin mononucleotide

| Sequence | apparent Kd [1] [nM] | apparent Kd [2] [nM] | apparent Kd [3] [nM] | apparent Kd [4] [nM] |
| --- | --- | --- | --- | --- |
| GGGUGACUAGGAUAUACAUGAGGAUCACCCAUGUGUACUGGACCUGGGUAGUCUUGGAGUAGAAGGAGUAGCUG | 85.3 | 127 |  |  |
| UGUAUGGACAGAGGAUAUACCGAUAGGAGAUACUAUCGACUAGUCCUCACAUGAGGAUCACCCAUGUAGAAGGCUGUCCAUACU | 25.2 | 179 |  |  |
| GUACAGAUCACAGGAUAUCACGUCGUUUAGACGUGAGAAGGGUGAUCACACAUGAAUAUUAAUACAUGAGGAUCACCCAUGUAC |  |  | 36 | 97.7 |
| CAAUGUACCUAGGAUAUAACCUACGACAUUGGGUUAGAAGGAGGAACAUGAGGAUCACCCAUGUGACUUCGCAA | 10 | 11.9 |  |  |
| AUAAAACAUGAGGAUCACCCAUGUCAACAAAGUCGAGGAUAUGGGCAAAUAAAAUAAGAACCAGAAGGCGAAUAAU |  |  | 398 | 36.6 |
| GUAGAGUAAGGAUAUGGUGAAUAGGAUAGAAUGGUUAGAAAUCAGAAGGUACAUGAGGAUCACCCAUGUAAUGU | 23 | 22.4 |  |  |
| GGGCCACAUGAGGAUCACCCAUGUAAACCCGUGCUCAGGGCACAGGAUAUGGGCCUGGAUUAGGCCCAGAAGGGUGGUCUGGCC |  |  | 29.4 | 10.6 |
| UUCAUCAAUGAAGGAUAUCUAUAUCCAACAUGAGGAUCACCCAUGUUGAGGAUCACCCAUGUAAAGGAGAAGGUUAAUAUAACU |  |  | 35.9 | 31.4 |
| ACACGACAUGAGGAUCACCCAUGUUUCCGAUUCACAGGAUAUGGGACAUCCGGAGGGUGACCAGAAGGGUGACUCG |  |  | 151 | 28.3 |
| CGCGUAUGAGGAUAUGCAUAAAAGGGUGCACUGAGUCUGAGACAUGAGGAUCACCCAUGUAGAAGGCGUGCGCU | 12.9 | 16 |  |  |
| GGAUUACAUGAGGAUCACCCAUGUGAGGAUAUCGAUGUCCUGUGUGGAGUGCGGGACUCGAGAAGGCACUUGGA | 43.8 | 219 |  |  |
| CGCAAGUAUACAUGAGGAUCACCCAUGUCAGAAAGGGUAAUCAGAAGGUACUAUUAGAGAUAGAGUAAGGAUAUGAAAUUUGUG |  |  | 399 | 110 |
| AAUUGGAUCCAGAAGGCAUGGACGACCCGUCAAAUUAACAUGAGGAUCACCCAUGUCAAAAGACAUGAGGAUAUGGAUCCUAAA |  |  | 869 | 28.4 |
| GUGCGGUAGGAGAAGGACGGAGGCUUCUUUUCAUACAUGAGGAUCACCCAUGUAGGAUAUCCUACCUCACGCGGCCUACUACUG | 8.36 | 7.7 |  |  |
| AUCAGCGCGUCAGGAUAUACGUCACUGCGUCAGCAGUGUGGUAAGAUCACAUGAGGAUCACCCAUGUAGAAGGGACGAGCUGAU | 12.8 | 307 |  |  |
| UUGUGCAAAGGAUAUACGUCCGACCUCGUGGAACUGAGAAUACAUGAGGAUCACCCAUGUAGAAGGUUGCCGAG | 11.7 | 15.1 |  |  |
| AUCUCACAUGAGGAUCACCCAUGUUAGGAUAUUGUUUCUUGAUGAUUACAUCAAGCGAUAAGAAGGGACAGACU | 25.6 | 27.4 |  |  |
| CCGACUUACUAGGAUAUCAGAGUCGAAAGACUCUGAGAAGGAGUAACAUGAGGAUCACCCAUGUGUCCUAUCGG | 23.3 | 77.7 |  |  |
| AAUAUAGAGCUGGUCUCAAAAUAAACAUGAGGAUCACCCAUGUAGGAUAUCAGCACGAUAAGUGCUGAGAAGGACAUCCAGCUC | 16.3 | 18.4 |  |  |
| UCCACUGCUGAGAAGGGAUACAUAUGGUUCUAGUCAGGAUAUCGAUACAGUGCAGCAUGAGGACAUGAGGAUCACCCAUGUAUU |  |  | 25.6 | 18.6 |
| AUCAGCUCGUCAGGAUAUACGUCACUGCGUCAGCAGGGUGGUAAGAUCACAUGAGGAUCACCCAUGUAGAAGGGACGAGCUGAU | 23 | 404 |  |  |
| AAGAAACAUGAGGAUCACCCAUGUCAGGAUAUCUCGAAAAGCAUAGAAAUAUGCGAAGAGAGAAGGGACAAGAA | 65 | 57 |  |  |
| CAGCAUCAUGUAGGAUAUGCGUGGCGAAGCUAUGCAGAAGGACAUGAGGAUCACCCAUGUCUUACUGUGCGUACACAGUUGCUG | 6.87 | 11.3 |  |  |
| GCGUCACAAUUAGAACCAAUACGAACAUGAGGAUCACCCAUGUAGGAUAUGCUAGAAGUUGAGUUGCAGAAGGACAUUUAUCGC | 10.6 | 9.8 |  |  |
